Measurements reported in ChEMBL document CHEMBL1955770, “Inhibition of S/G2 phase CDK4 reduces mitotic fidelity” (J Biol Chem, 2006).
Active and inactive are the calls of the source. The rule behind the calls is not given here.

How the values were obtained:
[1] = tested on: HeLa; assay: Cell cycle arrest in synchronized human HeLa cells assessed as time required to reach anaphase/telophase at 2 uM by time-lapse microscopy (reference value: 78+/-51 mins); format: functional
[2] = target: Insulin-like growth factor 1 receptor (Homo sapiens, UniProt P08069); assay: Inhibition of IGF1R using fluorescent substrate by IMAP assay
How it was run: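 Run in-house using IMAP: phosphorylated fluorescent peptide substrate binds preferentially to immobilized metal beads, which quantifies kinase activity. ATP at 3× the Km of each enzyme.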

[3] = tested on: MDA-MB-435; assay: Toxicity in human MDA-MB-435 cells at 8 uM by MTT assay; format: cell-based; conditions: mda-mb-435, 8 µM
[4] = tested on: MDA-MB-453; assay: Toxicity in human MDA-MB-453 cells at 8 uM by MTT assay; format: cell-based; conditions: mda-mb-453, 8 µM
[5] = tested on: HeLa; assay: Cell cycle arrest in human HeLa cells assessed as time delay in progression through G2/M phase at 2 uM treated at 4 hr post double thymidine-synchrony release using propidium iodide staining by FACS analysis; format: functional
How it was run: (§1)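 Cells harvested at set times post-release, fixed in 70% ethanol, stained with 5 μg/ml propidium iodide plus 0.5 mg/ml RNase A, and analysed by flow cytometry. Cell-cycle phase fractions calculated by ModFit.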

[6] = tested on: NCI-H460; assay: Toxicity in human H460a cells at 8 uM by MTT assay; format: cell-based; conditions: nci-h460, 8 µM
[7] = tested on: HeLa; assay: Decrease in borealin protein expression in human HeLa cells at 2 uM measured 14 hr post thymidine-synchrony release by immunoblot analysis; format: functional, cell-based
How it was run: (§2)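 Synchronized HeLa cells given 2 μM CDK4 inhibitor in early S phase and harvested at set times post-release. Lysed in supplemented NETN buffer on ice for 20 min. Lysates run on SDS-PAGE and immunoblotted for survivin, borealin and other chromosomal passenger proteins, with ECL detection. Cyclin D3 served as loading control.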

[8] = tested on: A2058; assay: Cell cycle arrest in human A2058 cells assessed as accumulation at S phase at 2 uM treated 1 hr and measured 12 hr post double hydroxyurea-synchrony release using propidium iodide staining by FACS analysis (reference value: 47 %); format: functional
[9] = Cell cycle arrest in human SK-MEL-13 cells assessed as accumulation at S phase at 2 uM treated 1 hr and measured 12 hr post double hydroxyurea-synchrony release using propidium iodide staining by FACS analysis (reference value: 10 %); format: functional, cell-based
How it was run: (§3)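 SK-Mel-13 cells synchronized with 2 mM hydroxyurea, then treated with 2 μM CDK4 inhibitor or left untreated 1 h after release. Harvested at indicated times post-release, ethanol-fixed, propidium iodide/RNase stained, and DNA content read by FACS. Proportions of G1, S and G2/M cells derived with ModFit.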

[10] = Cell cycle arrest in human SK-MEL-13 cells assessed as accumulation at G2/M phase at 2 uM treated 1 hr and measured 12 hr post double hydroxyurea-synchrony release using propidium iodide staining by FACS analysis (reference value: 50 %); format: functional, cell-based; how it was run: as §3
[11] = target: Cyclin-dependent kinase 4 (Homo sapiens) (UniProt P11802); assay: Inhibition of CDK4-mediated Rb phosphorylation at ser 795 in human HCT116 cells at 3 times IC90 after 24 hrs by immunoblot analysis; format: cell-based; conditions: HCT-116
How it was run: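 Asynchronous HCT-116 cells (DMEM, 3 mM HEPES, 10% serum, 37 °C, 5% CO₂) were given increasing inhibitor doses for 4 or 24 h. Lysis in NETN with phosphatase and protease inhibitors, then SDS-PAGE, nitrocellulose transfer and immunoblot for phospho-Rb (Ser-795) with HRP secondary and chemiluminescence.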

[12] = tested on: HeLa; assay: Cell cycle arrest at G2 phase in human HeLa cells assessed as time taken to reach peak mitosis at 2 uM treated at early S phase post thymidine-synchrony release by immunoblot method (reference value: 9-10 hrs); format: functional
[13] = tested on: HeLa; assay: Decrease in survivin protein expression in human HeLa cells at 2 uM measured 14 hr post thymidine-synchrony release by immunoblot analysis; format: functional, cell-based; how it was run: as §2
[14] = tested on: HeLa; assay: Induction of abberent mitosis in human HeLa cells assessed as lagging chromosomes at astral side of spindle microtubules at 2 uM treated 1 hr and measured 12 hr post thymidine-synchrony release by fluorescence microscopy; format: functional, cell-based
[15] = tested on: A2058; assay: Cell cycle arrest in human A2058 cells assessed as accumulation at S phase at 2 uM treated 1 hr and measured 10 hr post double hydroxyurea-synchrony release using propidium iodide staining by FACS analysis (reference value: 35 %); format: functional
[16] = tested on: COLO 205; assay: Toxicity in human COLO205 cells at 8 uM by MTT assay; format: cell-based; conditions: colo 205, 8 µM
[17] = tested on: HeLa; assay: Cell cycle arrest in human HeLa cells assessed as accumulation at S phase at 2 uM treated 2 hr and measured 8 hr post double thymidine-synchrony release using propidium iodide staining by FACS analysis (reference value: 8 %); format: functional; how it was run: as §1
[18] = tested on: HeLa; assay: Cell cycle arrest at G2 phase in human HeLa cells assessed as decrease in Cyclin A-CDK2 level at 2 uM treated at early S phase measured after 6-14 hr post thymidine-synchrony release by immunoblot method relative to untreated control; format: functional, cell-based
[19] = tested on: HeLa; assay: Decrease in survivin mRNA expression in human HeLa cells at 2 uM measured 8 to 14 hr post thymidine-synchrony release by RT-PCR analysis; format: functional, cell-based
How it was run: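 Survivin mRNA measured by real-time Taqman RT-PCR on TRIzol-extracted RNA from synchronized, treated HeLa samples, with β-actin as reference. Reaction used 600 nM each primer and 200 nM probe. Cycling: 50 °C for 2 min, 95 °C for 10 min, then 40 cycles of 95 °C for 15 s and 60 °C for 1 min. Values are the average of triplicate determinations.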

[20] = tested on: HeLa; assay: Cell cycle arrest in human HeLa cells assessed as delay in progression into mitosis at 2 uM measured after 8 to 20 hr post hydroxyurea-synchrony release by time-lapse microscopy; format: functional, cell-based
[21] = tested on: HeLa; assay: Cell cycle arrest at G2 phase in human HeLa cells assessed as increase in Wee1 level at 2 uM treated at early S phase measured after 8-14 hr post-synchrony release by immunoblot method; format: functional, cell-based
[22] = tested on: HeLa; assay: Cell cycle arrest at G2 phase in human HeLa cells at 2 uM treated at early S phase measured after 6-14 hr post thymidine-synchrony release by immunoblot method relative to untreated control
[23] = Cell cycle arrest in human SK-MEL-13 cells assessed as accumulation at G1 phase at 2 uM treated 1 hr and measured 10 hr post double hydroxyurea-synchrony release using propidium iodide staining by FACS analysis (reference value: 14 %); format: functional, cell-based; how it was run: as §3
[24] = tested on: COLO 205; assay: Antiproliferative activity against human COLO205 cells assessed as inhibition of S phase after 48 hrs by MTT assay; format: functional, cell-based; conditions: COLO 205, 48 h
How it was run: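 Cells grown in DMEM with 3 mM HEPES and 10% Serum Supreme at 37 °C, 5% CO2. Proliferation read by MTT assay 48 h after drug addition; IC50 given as mean of two separate determinations, each in duplicate.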

[25] = tested on: HeLa; assay: Induction of abberent mitosis in human HeLa cells assessed as lagging chromosomes at 2 uM treated 1 hr and measured 12 hr post thymidine-synchrony release by fluorescence microscopy
[26] = tested on: HeLa; assay: Cell cycle arrest in synchronized human HeLa cells assessed as delay in mitotic entry at 2 uM by time-lapse microscopy (reference value: 8-9 hrs); format: functional

Chain of Cyclin-dependent kinase 4 (Homo sapiens) (P11802 whole entry): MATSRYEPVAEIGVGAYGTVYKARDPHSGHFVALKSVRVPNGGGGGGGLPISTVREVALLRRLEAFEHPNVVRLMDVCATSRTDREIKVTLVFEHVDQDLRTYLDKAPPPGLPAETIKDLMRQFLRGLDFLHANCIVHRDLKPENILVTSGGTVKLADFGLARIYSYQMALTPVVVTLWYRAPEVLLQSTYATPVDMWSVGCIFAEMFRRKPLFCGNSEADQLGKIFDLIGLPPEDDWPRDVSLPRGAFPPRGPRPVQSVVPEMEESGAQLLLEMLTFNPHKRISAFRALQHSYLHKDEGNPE
Chain of Insulin-like growth factor 1 receptor (P08069 31-736 limits assumed): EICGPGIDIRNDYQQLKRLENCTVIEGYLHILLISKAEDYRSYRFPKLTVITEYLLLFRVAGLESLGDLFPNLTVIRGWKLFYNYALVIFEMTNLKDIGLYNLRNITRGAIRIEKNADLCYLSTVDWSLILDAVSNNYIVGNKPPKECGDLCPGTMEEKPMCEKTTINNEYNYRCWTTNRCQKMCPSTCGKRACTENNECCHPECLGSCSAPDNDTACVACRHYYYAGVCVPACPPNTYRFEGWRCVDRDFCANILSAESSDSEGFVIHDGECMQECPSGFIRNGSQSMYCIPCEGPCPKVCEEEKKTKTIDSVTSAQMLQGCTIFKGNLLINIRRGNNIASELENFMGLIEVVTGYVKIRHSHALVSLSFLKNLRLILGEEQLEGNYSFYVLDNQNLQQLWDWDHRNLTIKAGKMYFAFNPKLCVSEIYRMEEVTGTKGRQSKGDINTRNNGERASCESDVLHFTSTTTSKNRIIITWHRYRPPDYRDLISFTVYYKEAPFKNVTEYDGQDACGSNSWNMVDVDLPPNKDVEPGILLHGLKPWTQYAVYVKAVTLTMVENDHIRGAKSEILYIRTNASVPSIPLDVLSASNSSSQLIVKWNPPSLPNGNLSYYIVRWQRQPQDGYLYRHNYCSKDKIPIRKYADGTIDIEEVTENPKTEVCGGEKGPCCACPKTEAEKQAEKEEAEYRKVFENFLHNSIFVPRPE
Chain of Insulin-like growth factor 1 receptor (P08069 741-1367 limits assumed): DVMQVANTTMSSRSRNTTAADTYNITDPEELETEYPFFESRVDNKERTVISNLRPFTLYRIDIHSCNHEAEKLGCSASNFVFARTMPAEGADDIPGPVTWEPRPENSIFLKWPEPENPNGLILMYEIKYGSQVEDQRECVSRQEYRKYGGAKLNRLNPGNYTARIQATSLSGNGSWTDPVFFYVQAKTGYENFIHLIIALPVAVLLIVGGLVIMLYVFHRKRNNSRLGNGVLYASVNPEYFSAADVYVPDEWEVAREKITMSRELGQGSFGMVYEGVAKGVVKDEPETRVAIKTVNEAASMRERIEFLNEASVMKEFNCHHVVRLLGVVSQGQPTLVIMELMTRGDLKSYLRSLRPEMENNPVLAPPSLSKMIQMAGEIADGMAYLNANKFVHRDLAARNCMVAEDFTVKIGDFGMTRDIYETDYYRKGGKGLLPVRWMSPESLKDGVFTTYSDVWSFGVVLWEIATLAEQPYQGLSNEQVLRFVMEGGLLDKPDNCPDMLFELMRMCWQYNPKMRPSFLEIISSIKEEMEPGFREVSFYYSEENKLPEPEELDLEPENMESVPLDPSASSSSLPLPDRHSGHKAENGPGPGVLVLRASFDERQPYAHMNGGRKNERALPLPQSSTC

SMILES | Time [1] | IC50 [2] | Activity [3] | Activity [4] | Time [5] | Activity [6] | Activity [7] | Activity [8] | Activity [9] | Activity [10] | inhibition [11] | Time [12] | Activity [13] | Activity [14] | Activity [15] | Activity [16] | Activity [17] | Activity [18] | Activity [19] | Activity [20] | further results
COc1cccc(C(=O)c2sc(Nc3ccc(N4CCN(C(C)C)CC4)cc3)nc2N)c1 | 152 min | 20 µM | Toxic | Toxic | 2 h | Toxic | Active | 40% | 10% | 77% | Active | 12 h | Active | Active | 36% | Toxic | 9% | Active | Active | Active | Activity [21]: Active; Activity [22]: Active; Activity [23]: 11%; IC50 [24]: 0.56 µM; Activity [25]: 40%; Time [26]: 11 h
CN1CCN(c2ccc(Nc3nc(N)c(C(=O)c4ccc5c(c4)OCCO5)s3)cc2)CC1 | 152 min | 22 µM | Toxic | Toxic | 2 h | Toxic | Active | 40% | 10% | 77% | Active | 12 h | Active | Active | 36% | Toxic | 9% | Active | Active | Active | Activity [21]: Active; Activity [22]: Active; Activity [23]: 11%; IC50 [24]: 2.04 µM; Activity [25]: 40%; Time [26]: 11 h
